# Source: ChEMBL document CHEMBL1122881, “A dipeptide derived from kainic and L-glutamic acids: a selective antagonist of amino acid induced neuroexcitation with anticonvulsant properties” (1985)
# Assays:
# Type in all cases: functional
# [1] = organism: Rattus norvegicus; test: Compound (1 mM) to block the increase in the permeability of the neuronal sodium ions in rat striatum slices by excitatory 0.1 M of Quis qulalic acid; conditions: in the assay text read “0.1 mM” for “0.1 M”
# Method in brief: (§1)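 Values are percent of the efflux increase given by the agonist alone (100%), as mean ± standard deviation of at least triplicate experiments. Difference from control was tested by variance analysis.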
# [2] = organism: Rattus norvegicus; test: Compound (1 mM) to block the increase in the permeability of the neuronal sodium ions in rat striatum slices by excitatory 30 uM of N-methyl-D-aspartic acid; method in brief: as §1
# [3] = organism: Rattus norvegicus; test: Compound (1 mM) to block the increase in the permeability of the neuronal sodium ions in rat striatum slices by excitatory 0.5 mM of L-GLutamic acid.; method in brief: as §1
# [4] = organism: Mus musculus; test: Effective dose required to protect mice from picrotoxin-induced seizures
# Method in brief: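 CD1 mice of either sex (20–30 g), unanaesthetised, received 5 μL of drug in phosphate-buffered saline pH 7.4, or vehicle, icv (1 mm posterior, 1 mm lateral to bregma, 2.6 mm deep). Picrotoxin 3 mg/kg was given iv in the tail vein 10 min later. Stage 5 seizures were scored over 30 min, with at least 8 mice per group, and ED50 was calculated.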
# [5] = organism: Rattus norvegicus; test: Compound (1 mM) to block the increase in the permeability of the neuronal sodium ions in rat striatum slices by excitatory 0.1 mM of Kainic Acid.; method in brief: as §1
structure (smiles),measurement,setting,value
C=C(C)[C@H]1CN[C@H](C(=O)O)[C@H]1CC(=O)NC(CCC(=O)O)C(=O)O (stereo not given in full),Mean response,[1],69
same,Mean response,[2],16
same,Mean response,[3],90
same,ED50,[4],0.17 µM
same,Mean response,[5],84
